Experiments:
Type in all cases: functional, cell-based
[1] = Cytotoxicity in human AZ-521 cells assessed as cell viability after 48 hrs by MTT assay; settings: AZ-521, 48 h
HL-60 = test: Cytotoxicity in human HL60 cells assessed as cell viability after 48 hrs by MTT assay; settings: HL-60, 48 h
In short: (§1)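 Growth conditions: RPMI 1640 for HL60, CRL1579, NIH:OVCAR-3, SK-BR-3, DU145 and PANC-1; D-MEM for A549; MEM for WI-38; all with 10% FBS and antibiotics, 37 °C, 5% CO2. Seeded at 3 × 10^3 cells/well (OVCAR-3 1 × 10^4), then treated 48 h with 10^-4 to 10^-6 M. MTT for 3 h, formazan dissolved in 0.04 M HCl/2-propanol, A570/630. IC50 (50% growth inhibition) from triplicates.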

OVCAR-3 = test: Cytotoxicity in human OVCAR3 cells assessed as cell viability after 48 hrs by MTT assay; settings: OVCAR-3, 48 h; in short: as §1
SK-BR-3 = test: Cytotoxicity in human SK-BR-3 cells assessed as cell viability after 48 hrs by MTT assay; settings: SK-BR-3, 48 h; in short: as §1
DU-145 = test: Cytotoxicity in human DU145 cells assessed as cell viability after 48 hrs by MTT assay; settings: DU-145, 48 h; in short: as §1
[2] = Cytotoxicity in human CRL1579 cells assessed as cell viability after 48 hrs by MTT assay; in short: as §1
PANC-1 = test: Cytotoxicity in human PANC1 cells assessed as cell viability after 48 hrs by MTT assay; settings: PANC-1, 48 h; in short: as §1
A549 = test: Cytotoxicity in human A549 cells assessed as cell viability after 48 hrs by MTT assay; settings: A549, 48 h; in short: as §1

Compound | IC50 [1] | IC50 (HL-60) | IC50 (OVCAR-3) | IC50 (SK-BR-3) | IC50 (DU-145) | IC50 [2] | IC50 (PANC-1) | IC50 (A549)
O=c1[nH]cc(F)c(=O)[nH]1 [FLUOROURACIL] | > 100 µM | 9.5 µM | > 100 µM | > 100 µM | > 100 µM | > 100 µM | 54.1 µM | –
C=C(CC[C@@H](C(=O)OC)[C@H]1CC[C@@]2(C)C3=CC[C@@H](C(=C)C)[C@](C)(CCC(=O)OC)C3=CC[C@]12C)C(C)C [DIMETHYL PORICOATE C] | 19.8 µM | 2.4 µM | 23.6 µM | 23.9 µM | > 100 µM | 27.8 µM | > 100 µM | 83.8 µM
C=C(CC[C@@H](CO)[C@H]1CC[C@@]2(C)C3=CC[C@H]4C(C)(C)[C@@H](O)CC[C@]4(C)C3=CC[C@]12C)C(C)C | 12.5 µM | 6.7 µM | 6.4 µM | 11.7 µM | > 100 µM | 2.8 µM | 22.6 µM | 4 µM
C=C(CC[C@@H](C(=O)O)[C@H]1CC[C@@]2(C)C3=CC[C@@H](C(=C)C)[C@](C)(CCC(=O)O)C3=CC[C@]12C)C(C)C [PORICOIC ACID C] | 45.9 µM | 25.9 µM | 53.1 µM | 23.9 µM | 14.5 µM | > 100 µM | 68.9 µM | 27 µM
C=C(CC[C@@H](CO)[C@H]1[C@H](O)C[C@@]2(C)C3=CC[C@H]4C(C)(C)[C@H](O)CC[C@]4(C)C3=CC[C@]12C)C(C)(C)O | > 100 µM | 2.5 µM | > 100 µM | > 100 µM | > 100 µM | 14 µM | > 100 µM | > 100 µM
C=C(CC[C@@H](C(=O)O)[C@H]1[C@H](O)C[C@@]2(C)C3=C(CC[C@]12C)[C@@](C)(CCC(=O)O)[C@H](C(=C)C)CC3)C(C)C [PORICOIC ACID H] | > 100 µM | – | > 100 µM | > 100 µM | > 100 µM | – | > 100 µM | > 100 µM
C=C(CC[C@@H](C(=O)OC)[C@H]1CC[C@@]2(C)C3=CC[C@H]4C(C)(C)C(=O)CC[C@]4(C)C3=CC[C@]12C)C(C)C | 53.4 µM | 23.5 µM | > 100 µM | 27.5 µM | > 100 µM | 20.9 µM | > 100 µM | 96.5 µM
C=C(C)[C@@H]1CCC2=C(CC[C@]3(C)[C@@H]([C@@H](CCC=C(C)C)C(=O)OC)[C@H](O)C[C@@]23C)[C@@]1(C)CCC(=O)OC [DIMETHYL PORICOATE G] | 34.5 µM | 8.8 µM | 26.3 µM | 4.3 µM | > 100 µM | 42.4 µM | > 100 µM | 66 µM
C=C(CC[C@@H](CO)[C@H]1CC[C@@]2(C)C3=CC[C@@H](C(=C)C)[C@](C)(CCCO)C3=CC[C@]12C)C(C)C [PORICOTRIOL C] | 13.3 µM | 12.3 µM | 70.3 µM | 11 µM | 20.3 µM | 76.4 µM | 91.3 µM | 80 µM
C=C(CC[C@@H](C(=O)OC)[C@H]1[C@H](O)C[C@@]2(C)C3=CC[C@@H](C(=C)C)[C@](C)(CCC(=O)OC)C3=CC[C@]12C)C(C)C [DIMETHYL PORICOATE A] | 32.1 µM | 18.2 µM | 91.8 µM | 32.2 µM | > 100 µM | > 100 µM | > 100 µM | 79.6 µM
C=C(CC[C@@H](C(=O)O)[C@H]1[C@H](O)C[C@@]2(C)C3=CC[C@@H](C(=C)C)[C@](C)(CCC(=O)O)C3=CC[C@]12C)C(C)C [PORICOIC ACID A] | > 100 µM | – | > 100 µM | > 100 µM | > 100 µM | – | > 100 µM | > 100 µM
C=C(CC[C@@H](C(=O)OC)[C@H]1[C@H](O)C[C@@]2(C)C3=C(CC[C@]12C)[C@@](C)(CCC(=O)OC)[C@H](C(=C)C)CC3)C(C)C [DIMETHYL PORICOATE H] | 14.6 µM | 3.6 µM | 49.5 µM | 15.9 µM | 28.9 µM | 97.6 µM | 44.9 µM | 13.5 µM
C=C(CC[C@@H](C(=O)OC)[C@H]1[C@H](O)C[C@@]2(C)C3=CC[C@H]4C(C)(C)[C@H](O)CC[C@]4(C)C3=CC[C@]12C)C(C)(C)O | 14.4 µM | 6.9 µM | 67.5 µM | 27.5 µM | 28.9 µM | 76.5 µM | 71.3 µM | 41.4 µM
C=C(CC[C@@H](C(=O)O)[C@H]1[C@H](O)C[C@@]2(C)C3=CC[C@H]4C(C)(C)[C@H](O)CC[C@]4(C)C3=CC[C@]12C)C(C)(C)O | 51.5 µM | – | 9.5 µM | 62.3 µM | > 100 µM | – | 67.4 µM | 4 µM
C=C(CC[C@@H](CO)[C@H]1[C@H](O)C[C@@]2(C)C3=C(CC[C@]12C)[C@@](C)(CCCO)[C@H](C(=C)C)CC3)C(C)C | > 100 µM | 2.9 µM | > 100 µM | 51.3 µM | > 100 µM | 9.9 µM | > 100 µM | 41.2 µM
C=C(C)[C@@H]1CCC2=C(CC[C@]3(C)[C@@H]([C@H](CO)CCC=C(C)C)[C@H](O)C[C@@]23C)[C@@]1(C)CCCO [PORICOTRIOL G] | 13.4 µM | 7.5 µM | 43.5 µM | 13 µM | > 100 µM | 11.6 µM | 17.9 µM | 11 µM
C=C(C)[C@@H]1CCC2=C(CC[C@]3(C)[C@@H]([C@@H](CCC=C(C)C)C(=O)O)[C@H](O)C[C@@]23C)[C@@]1(C)CCC(=O)O [PORICOIC ACID G] | > 100 µM | – | > 100 µM | > 100 µM | > 100 µM | – | > 100 µM | > 100 µM
C=C(CCC(C(=O)O)[C@H]1CC[C@@]2(C)C3=CC[C@H]4C(C)(C)C(=O)CC[C@]4(C)C3=CC[C@]12C)C(C)C (stereo not given in full) [DEHYDROEBURICONIC ACID] | > 100 µM | 29.2 µM | 37.7 µM | 12.2 µM | > 100 µM | 89.7 µM | 5.5 µM | 10 µM

Reference: ChEMBL document CHEMBL1765085, “Cytotoxic and apoptosis-inducing activities of triterpene acids from Poria cocos” (J Nat Prod, 2011)
